The source of these data is ChEMBL document CHEMBL4261642, “Design, synthesis, and ex vivo evaluation of a selective inhibitor for retinaldehyde dehydrogenase enzymes” (Bioorg Med Chem, 2018).

The species named for assay [1] is Gallus gallus. In words: Inhibition of N-terminal His6-tagged recombinant chick RALDH3 expressed in Escherichia coli BL21(DE3) cells at 100 nM using RAL as substrate assessed as Km preincubated for 20 mins followed by substrate addition and measured after 30 mins in presence of NADH by fluorescence assay (reference value: 84.45 +/- 30.99 microM).
Assay [2] concerns the target T1, Retinal dehydrogenase 2 (Gallus gallus) (UniProt O93344).
T1 sequence (whole entry): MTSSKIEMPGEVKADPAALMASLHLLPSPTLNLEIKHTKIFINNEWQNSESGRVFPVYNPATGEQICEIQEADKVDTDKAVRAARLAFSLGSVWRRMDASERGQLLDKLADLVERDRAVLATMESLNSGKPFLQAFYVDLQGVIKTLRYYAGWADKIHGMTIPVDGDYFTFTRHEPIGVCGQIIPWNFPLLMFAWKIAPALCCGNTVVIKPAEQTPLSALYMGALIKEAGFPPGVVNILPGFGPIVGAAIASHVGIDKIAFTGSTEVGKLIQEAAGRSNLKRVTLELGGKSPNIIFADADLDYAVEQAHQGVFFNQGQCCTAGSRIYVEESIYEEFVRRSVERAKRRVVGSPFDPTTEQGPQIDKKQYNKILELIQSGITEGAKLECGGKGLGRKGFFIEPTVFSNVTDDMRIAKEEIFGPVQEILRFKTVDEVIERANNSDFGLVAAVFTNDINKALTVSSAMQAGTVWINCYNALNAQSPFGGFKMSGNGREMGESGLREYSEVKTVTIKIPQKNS
In words: Inhibition of chick RALDH2 expressed in doxycycline-inducible HEK293 cells assessed as inhibition of ATRA synthesis at 0.05 uM after 24 hrs in presence of […]. Format: cell-based.

The target in another assay is T2, Retinal dehydrogenase 2 (Homo sapiens, UniProt O94788).
T2 sequence (O94788 whole entry): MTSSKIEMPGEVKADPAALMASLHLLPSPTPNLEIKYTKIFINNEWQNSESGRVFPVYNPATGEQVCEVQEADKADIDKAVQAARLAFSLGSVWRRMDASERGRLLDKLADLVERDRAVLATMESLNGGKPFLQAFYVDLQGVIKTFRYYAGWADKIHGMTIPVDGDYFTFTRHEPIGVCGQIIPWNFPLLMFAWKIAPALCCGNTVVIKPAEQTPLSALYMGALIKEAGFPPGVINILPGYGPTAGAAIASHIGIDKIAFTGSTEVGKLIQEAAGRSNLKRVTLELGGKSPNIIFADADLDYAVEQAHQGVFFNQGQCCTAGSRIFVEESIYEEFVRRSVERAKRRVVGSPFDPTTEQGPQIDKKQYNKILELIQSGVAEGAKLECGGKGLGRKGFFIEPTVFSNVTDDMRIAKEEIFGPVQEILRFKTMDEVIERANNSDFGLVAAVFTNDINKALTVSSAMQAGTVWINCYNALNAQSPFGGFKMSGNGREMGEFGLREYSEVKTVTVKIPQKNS
The assay is described as follows: Inhibition of N-terminal His6-tagged recombinant human RALDH2 using RAL as substrate measured after 30 mins in presence of NADH by Morrison's plot analysis. In short, it runs like this:
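Ki obtained by fitting the Morrison tight-binding equation to the 20-min pre-incubation retinaldehyde/NADH fluorescence inhibition data. Inputs were enzyme concentration (RALDH1 0.358, RALDH2 0.091, RALDH3 0.355, hRALDH2 0.176 μM), substrate concentration and Km. Triplicates from 3–5 independent experiments.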

For assay [3], the species on record is Gallus gallus. The assay is described as follows: Inhibition of N-terminal His6-tagged recombinant chick RALDH3 expressed in Escherichia coli BL21(DE3) cells at 500 nM using RAL as substrate assessed as Km preincubated for 20 mins followed by substrate addition and measured after 30 mins in presence of NADH by fluorescence assay (reference value: 84.45 +/- 30.99 microM).

The next assay has as its system HEK293. In words: Cytotoxicity against doxycycline-inducible chicken RALDH2 expressing HEK293 cells by measuring ATP production after 24 hrs by CelTiter-Glo assay. To be noted: Homo sapiens, HEK293, 24 h. In kind it is cell-based. In short, it runs like this:
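(Dox)RALDH2-eGFP HEK293 cells seeded at 10,000/well in DMEM + 10% FBS for 24 h, then switched to DMEM with 0.1% FBS containing 0–50 μM compound in DMSO (<0.5%) for 24 h at 37°C, 5% CO2. ATP read by luminescence and expressed as % of vehicle (0.5% DMSO) control. Two experiments, n = 5 per concentration.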

Assay [4] addresses T3, Retinal dehydrogenase 2 (Homo sapiens) (UniProt O94788).
T3 sequence (whole entry): T2 sequence (O94788 whole entry)
In words: Inhibition of RALDH2 (unknown origin) […] assessed as time dependence ratio (kinact/KI).

Assay [5] addresses T4, Aldehyde dehydrogenase, mitochondrial (Homo sapiens, UniProt P05091).
T4 sequence (P05091 whole entry): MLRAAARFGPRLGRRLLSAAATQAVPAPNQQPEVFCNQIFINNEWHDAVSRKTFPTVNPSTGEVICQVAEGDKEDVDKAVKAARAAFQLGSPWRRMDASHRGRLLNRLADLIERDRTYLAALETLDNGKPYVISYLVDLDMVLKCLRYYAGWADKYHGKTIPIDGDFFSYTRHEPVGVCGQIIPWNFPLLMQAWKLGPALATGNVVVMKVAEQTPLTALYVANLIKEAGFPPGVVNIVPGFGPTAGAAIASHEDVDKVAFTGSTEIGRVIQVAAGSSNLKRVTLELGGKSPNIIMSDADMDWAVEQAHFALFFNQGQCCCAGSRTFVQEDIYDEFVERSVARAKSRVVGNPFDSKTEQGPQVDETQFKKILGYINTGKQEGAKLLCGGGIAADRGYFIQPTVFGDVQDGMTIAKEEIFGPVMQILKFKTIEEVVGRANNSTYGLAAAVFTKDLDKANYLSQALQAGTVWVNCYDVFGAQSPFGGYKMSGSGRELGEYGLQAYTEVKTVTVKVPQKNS
In words: Inhibition of N-terminal His6-tagged recombinant human mitochondrial ALDH2 using propionaldehyde as substrate preincubated for 20 mins to 1 hr followed by substrate addition and measured for 5 mins in presence of NADH by spectrophotometric assay.

The species entered for assay [6] is Gallus gallus. The assay is described as follows: Inhibition of N-terminal His6-tagged recombinant chick RALDH3 expressed in Escherichia coli BL21(DE3) cells at 250 nM using RAL as substrate assessed as Vmax preincubated for 20 mins followed by substrate addition and measured after 30 mins in presence of NADH by fluorescence assay (reference value: 107.3 +/- 15.97 pmol/microM/min).

Regarding `CC1=C(/C=C/C(C)=C/C=C/C(C)=C/C(=O)C(Cl)Cl)C(C)(C)CCC1`, the Km (usually the substrate concentration at which the rate is half of its maximum) in the assay listed under Gallus gallus [1] was determined as 52.7 µM; in the assay filed under Gallus gallus [3], 26.9 µM. For the same compound, in assay [2], the inhibition (in general, the percentage by which the read-out fell short of the control) was 42%. In addition, the Ki – broadly, a measure of affinity in units of concentration, obtained from inhibition or displacement – at Retinal dehydrogenase 2 is 0.0643 µM. The IC50 (usually the concentration needed to halve the response being measured) is 3.09 µM with HEK293 and “Not Active” in assay [5]. For the same compound, the kinact/KI (as a rule, the maximal inactivation rate divided by the concentration that gives half of it) in assay [4] was 1550 to 233000 M⁻¹ s⁻¹. The Vmax in the assay filed under Gallus gallus [6] was 41.6 pmol/µM/min.
